One data set relates to Human coronavirus 229E. Briefly: Antiviral activity against Human coronavirus 229E infected in human HEL299 cells assessed as inhibition of virus-induced cytopathic effect after 3 to 6 days by MTS assay. Type of data set: functional, organism-based. (Cytopathic effects are the visible damage that an infection or toxin causes in cultured cells.)
The test system of the next data set is Human alphaherpesvirus 1. Description: Antiviral activity against Herpes simplex virus type 1 infected in human HEL299 cells assessed as inhibition of virus-induced cytopathic effect after 3 to 6 days by MTS assay. Type of data set: functional, organism-based.
Data set [1] can be described thus: Cytotoxicity against MDCK cells assessed as alterations in normal cell morphology measured after 3 to 6 days by microscopic analysis. The settings on record: dog. The data set is classed as cell-based, Canis lupus familiaris. The method in brief:
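Uninfected MDCK cultures in FCS-free Ultra MDCK medium with trypsin received five-fold compound dilutions (up to […]) for 3–6 days at 35 °C. Microscopy scored morphology, and MCC was taken as the lowest concentration causing minimal rounding, shrinking or lysis.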

The next data set concerns MDCK. Description: Cytotoxicity against MDCK cells assessed as reduction in cell viability measured after 3 to 6 days by MTS assay. Type of data set: cell-based, Canis lupus familiaris. The note with it: dog. An outline of the steps: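 Mock-infected MDCK plates were run in parallel (FCS-free Ultra MDCK medium with TPCK-trypsin) with serial five-fold dilutions up to […], 35 °C for 3–6 days. CC50 was interpolated from semi-log dose-response curves; mean of two or three experiments.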
Background: Tetrazolium assays rely on reduction of a dye to a coloured formazan, in cell work by metabolically active cells.

A further data set has as its system Influenza A virus. Briefly: Antiviral activity against Influenza A virus (A/Puerto Rico/8/34(H1N1)) infected in MDCK cells assessed as protection against virus-induced reduction in cell viability after 3 to 6 days by MTS assay. The data set is classed as functional, organism-based. The settings on record: A/Puerto Rico/8/1934(H1N1). An outline of the steps:
(§1)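 MDCK cells seeded at 9000/well and infected one day later (semiconfluent) with 100 CCID50 virus. Medium was FCS-free Ultra MDCK with 2 μg/mL TPCK-trypsin. Serial five-fold compound dilutions (top 100 μM) were added with the virus, followed by 3–6 days at 35 °C. MTS read-out gave % protection versus virus and mock controls. EC50 was interpolated from semi-log curves; mean of two or three experiments.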

The test system of a further data set is Human adenovirus 2. Briefly: Antiviral activity against Human adenovirus type 2 infected in human HEL299 cells assessed as inhibition of virus-induced cytopathic effect after 3 to 6 days by MTS assay. The data set is classed as functional, organism-based.
A further data set has as its system Human respirovirus 3. Briefly: Antiviral activity against Parainfluenza virus 3 infected in African green monkey Vero cells assessed as inhibition of virus-induced cytopathic effect after 3 to 6 days by MTS assay. Type of data set: functional, organism-based.
The subject of data set [2] is Vesicular stomatitis virus. Description: Antiviral activity against Vesicular stomatitis virus infected in human HEL299 cells assessed as inhibition of virus-induced cytopathic effect after 3 to 6 days by MTS assay. The data set is classed as functional, organism-based.
In another data set the test system is Vero. Briefly: Cytotoxicity against African green monkey Vero cells assessed as reduction in cell viability measured after 3 to 6 days by MTS assay. The note with it: chlorocebus sabaeus. The data set is classed as cell-based.
The next data set concerns Vaccinia virus. Description: Antiviral activity against Vaccinia virus infected in human HEL299 cells assessed as inhibition of virus-induced cytopathic effect after 3 to 6 days by MTS assay. The settings on record: Orthopoxvirus vaccinia. Type of data set: functional, organism-based.
Data set [3] concerns Human immunodeficiency virus. Description: Antiviral activity against HIV. The data set is classed as functional, organism-based.
In data set [4] the test system is Mammalian orthoreovirus 1. Briefly: Antiviral activity against Reovirus-1 infected in African green monkey Vero cells assessed as inhibition of virus-induced cytopathic effect after 3 to 6 days by MTS assay. Type of data set: functional, organism-based.
The next data set has as its system Yellow fever virus. Description: Antiviral activity against Yellow fever virus infected in African green monkey Vero cells assessed as inhibition of virus-induced cytopathic effect after 3 to 6 days by MTS assay. The data set is classed as functional, organism-based.
A further data set concerns Influenza B virus. Briefly: Antiviral activity against Influenza B virus B/Ned/537/05 infected in MDCK cells assessed as protection against virus-induced reduction in cell viability after 3 to 6 days by MTS assay. Type of data set: functional, organism-based. The settings on record: B/Ned/537/05, MDCK. An outline of the steps: as §1
The next data set concerns Sindbis virus. Description: Antiviral activity against Sindbis virus infected in African green monkey Vero cells assessed as inhibition of virus-induced cytopathic effect after 3 to 6 days by MTS assay. The data set is classed as functional, organism-based.
A short description of data set [5]: Cytotoxicity against human HeLa cells assessed as alterations in normal cell morphology measured after 3 to 6 days by microscopic analysis. Type of data set: cell-based. The method in brief:
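Mock-infected HeLa cultures in 2% FCS medium received serial five-fold dilutions […] for 3–6 days at 37 °C. MCC was the lowest concentration giving microscopically visible minimal change in cell morphology (rounding, shrinking, lysis).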

A further data set deals with Coxsackievirus B4. Briefly: Antiviral activity against Coxsackie B4 virus infected in human HeLa cells assessed as inhibition of virus-induced cytopathic effect after 3 to 6 days by MTS assay. Type of data set: functional, organism-based.
A further data set relates to Human alphaherpesvirus 2. Briefly: Antiviral activity against Herpes simplex virus type 2 infected in human HEL299 cells assessed as inhibition of virus-induced cytopathic effect after 3 to 6 days by MTS assay. Type of data set: functional, organism-based.
The subject of data set [6] is Respiratory syncytial virus. Briefly: Antiviral activity against Respiratory syncytial virus Long infected in human HeLa cells assessed as inhibition of virus-induced cytopathic effect after 3 to 6 days by MTS based microscopy. The data set is classed as functional, organism-based.
The subject of a further data set is Punta Toro virus. Description: Antiviral activity against Punta Toro virus infected in African green monkey Vero cells assessed as inhibition of virus-induced cytopathic effect after 3 to 6 days by MTS assay. The data set is classed as functional, organism-based.

Active and inactive are the calls of the source. The calls are words filed in the database; no cut-off is given here.

One may read the CC50 as the concentration that lowers cell viability or growth by half. As a reminder, the EC50 is the concentration needed to bring the measured effect to its halfway point.

Turning to `NC1=NC2(CCN(C(=O)c3ccc4ccccc4c3)CC2)N(c2cccc(Cl)c2)C(N)=N1`, the result (in the data set on Human coronavirus 229E; with Human alphaherpesvirus 1; in the data set on Human adenovirus 2; with Human respirovirus 3; in data set [2]; with Vaccinia virus) was inactive. For the same compound, the outcome (in [3]; in data set [4]; in the data set with Yellow fever virus; with Sindbis virus; with Coxsackievirus B4; with Human alphaherpesvirus 2) was inactive. Besides, the outcome in the data set with Punta Toro virus was inactive. For the same compound, the MCC in [1] was at least 4 µM; in data set [5] it was at least 100 µM. For the same compound, the CC50 in the data set on MDCK is over 100 µM. For the same compound, the EC50 was 28 µM in the data set on Influenza A virus, 4 µM in the data set with Influenza B virus and over 100 µM in data set [6]. The Activity result in the data set on Vero is recorded as “Non-Toxic”.

For `CCCN1C(N)=NC(N)=NC12CCN(C(=O)C1CC1)CC2`, the result (in the data set on Human coronavirus 229E; with Human alphaherpesvirus 1; with Human adenovirus 2; in the data set with Human respirovirus 3; in data set [2]; in the data set with Vaccinia virus) was inactive. Further, the result (in data set [3]; in data set [4]; in the data set on Yellow fever virus; in the data set with Sindbis virus; in the data set with Coxsackievirus B4; in the data set with Human alphaherpesvirus 2) was inactive. In the data set on Punta Toro virus, the outcome was inactive. In addition, the MCC in [1] and in [5] was over 100 µM in each case. Moreover, the CC50 with MDCK was over 100 µM. Moreover, the EC50 (in the data set with Influenza A virus; with Influenza B virus; in [6]) was over 100 µM throughout. In the data set with Vero, the Activity entry is “Non-Toxic”.

With `COCCN1C(N)=NC(N)=NC12CCN(C(=O)c1cccn1C)CC2`, the result (in the data set with Human coronavirus 229E; in the data set on Human alphaherpesvirus 1; in the data set on Human adenovirus 2; with Human respirovirus 3; in data set [2]; in the data set on Vaccinia virus) was inactive. For the same compound, the result (in [3]; in data set [4]; in the data set on Yellow fever virus; in the data set with Sindbis virus; in the data set with Coxsackievirus B4; in the data set with Human alphaherpesvirus 2) was inactive. Also, the result in the data set on Punta Toro virus was inactive. Moreover, the MCC in data set [1] and in [5] was over 100 µM throughout. Moreover, in the data set with MDCK, the cytotoxic concentration (CC50) was over 100 µM. Also, the EC50 (with Influenza A virus; with Influenza B virus; in data set [6]) was over 100 µM in each case. Also, the Activity entry in the data set with Vero is “Non-Toxic”.

Consider `CC(N)C12CC3CC(CC(C3)C1)C2` (stereo unspecified) [RIMANTADINE], for which the MCC in data set [1] was at least 500 µM. Further, the CC50 in the data set on MDCK is over 500 µM. Moreover, the EC50 with Influenza A virus was 28 µM; with Influenza B virus, over 500 µM.

On to `Cl.NC1=NC2(CCCN(Cc3ccccc3)C2)N(c2ccccc2)C(N)=N1` (stereo unspecified), for which the result (in the data set with Human coronavirus 229E; in the data set on Human alphaherpesvirus 1; with Human adenovirus 2; with Human respirovirus 3; in data set [2]; in the data set with Vaccinia virus) was inactive. Further, the result (in data set [3]; in data set [4]; with Yellow fever virus; in the data set on Sindbis virus; in the data set on Coxsackievirus B4; in the data set with Human alphaherpesvirus 2) was inactive. Moreover, the result with Punta Toro virus was inactive. The MCC in [1] and in data set [5] was over 100 µM in each case. Besides, the 50% cytotoxic concentration (CC50) in the data set with MDCK was over 100 µM. Further, the concentration giving a half-maximal response (EC50) (with Influenza A virus; in the data set with Influenza B virus; in data set [6]) was over 100 µM each time. For the same compound, the Activity result in the data set on Vero is recorded as “Non-Toxic”.

With `CCCN1C(N)=NC(N)=NC12CCN(S(=O)(=O)CCC)CC2`, the result (in the data set on Human coronavirus 229E; in the data set with Human alphaherpesvirus 1; in the data set on Human adenovirus 2; in the data set with Human respirovirus 3; in data set [2]; in the data set with Vaccinia virus) was inactive. Also, the outcome (in [3]; in data set [4]; with Yellow fever virus; with Sindbis virus; with Coxsackievirus B4; with Human alphaherpesvirus 2) was inactive. Moreover, the result in the data set on Punta Toro virus was inactive. Also, the MCC in [1] and in data set [5] was over 100 µM each time. Besides, the CC50 in the data set with MDCK was over 100 µM. Also, the EC50 (in the data set with Influenza A virus; in the data set with Influenza B virus; in [6]) was over 100 µM each time. For the same compound, in the data set on Vero, the Activity result was “Non-Toxic”.

As to `COc1cccc(N2C(N)=NC(N)=NC23CCN(C(=O)c2ccc(C(F)(F)F)cc2C)CC3)c1`, the outcome (with Human coronavirus 229E; in the data set on Human alphaherpesvirus 1; in the data set on Human adenovirus 2; in the data set with Human respirovirus 3; in data set [2]; in the data set on Vaccinia virus) was inactive. Besides, the result (in data set [3]; in [4]; in the data set with Yellow fever virus; in the data set on Sindbis virus; in the data set on Coxsackievirus B4; with Human alphaherpesvirus 2) was inactive. Also, the result in the data set on Punta Toro virus was inactive. Also, the MCC in [1] and in [5] was over 100 µM throughout. Moreover, in the data set on MDCK, the CC50 is over 100 µM. Moreover, the EC50 (in the data set on Influenza A virus; in the data set on Influenza B virus; in [6]) was over 100 µM in each case. Moreover, the Activity entry in the data set with Vero is “Non-Toxic”.

On to `NC(=O)c1ncn([C@@H]2O[C@H](CO)[C@@H](O)[C@H]2O)n1` [RIBAVIRIN], for which the MCC is at least 20 µM in data set [1] and over 250 µM in [5]. Besides, the results for the EC50 in the data set with Influenza A virus and with Influenza B virus were 11 µM and 3.2 µM, respectively.

In the case of `NC12CC3CC(CC(C3)C1)C2` [AMANTADINE], the MCC in data set [1] was over 500 µM. Moreover, the CC50 in the data set on MDCK is over 500 µM. The values for the concentration giving a half-maximal response (EC50) in the data set with Influenza A virus and in the data set on Influenza B virus were 26 µM and over 500 µM, respectively.

With `CC(=O)N[C@H]1[C@H]([C@H](O)[C@H](O)CO)OC(C(=O)O)=C[C@@H]1N=C(N)N` [ZANAMIVIR], in [1], the MCC was over 100 µM. Also, the CC50 in the data set on MDCK is over 100 µM. Further, the EC50 stood at 1.3 µM in the data set on Influenza A virus and 0.14 µM in the data set with Influenza B virus.

For the origin of these results see ChEMBL document CHEMBL4152296, “Synthesis, biological evaluation and molecular modeling of novel azaspiro dihydrotriazines as influenza virus inhibitors targeting the host factor dihydrofolate reductase (DHFR)” (Eur J Med Chem, 2018).
